Measurements taken from ChEMBL document CHEMBL4118097, “Selective Inhibitors of Dual Leucine Zipper Kinase (DLK, MAP3K12) with Activity in a Model of Alzheimer's Disease” (J Med Chem, 2017).
The source made the active and inactive calls.

Assays:
[1] = biological target: Dual specificity tyrosine-phosphorylation-regulated kinase 3 (Homo sapiens) (UniProt O43781); assay: Inhibition of full length recombinant GST-tagged human DYRK3 expressed in baculovirus expression system at 1 uM by FRET assay relative to control
[2] = biological target: Dual specificity tyrosine-phosphorylation-regulated kinase 1A (Homo sapiens) (UniProt Q13627); assay: Inhibition of full length recombinant GST-tagged human DYRK1A expressed in baculovirus expression system at 1 uM by FRET assay relative to control
[3] = biological target: Casein kinase I isoform gamma-2 (Homo sapiens) (UniProt P78368); assay: Inhibition of CK1gamma2 (unknown origin) at 1 uM by FRET assay relative to control
[4] = biological target: Casein kinase I isoform epsilon (Homo sapiens) (UniProt P49674); assay: Inhibition of CK1epsilon1 (unknown origin) at 1 uM by FRET assay relative to control
Casein kinase I isoform epsilon (Homo sapiens), sequence (P49674 whole entry, looked up, canonical isoform): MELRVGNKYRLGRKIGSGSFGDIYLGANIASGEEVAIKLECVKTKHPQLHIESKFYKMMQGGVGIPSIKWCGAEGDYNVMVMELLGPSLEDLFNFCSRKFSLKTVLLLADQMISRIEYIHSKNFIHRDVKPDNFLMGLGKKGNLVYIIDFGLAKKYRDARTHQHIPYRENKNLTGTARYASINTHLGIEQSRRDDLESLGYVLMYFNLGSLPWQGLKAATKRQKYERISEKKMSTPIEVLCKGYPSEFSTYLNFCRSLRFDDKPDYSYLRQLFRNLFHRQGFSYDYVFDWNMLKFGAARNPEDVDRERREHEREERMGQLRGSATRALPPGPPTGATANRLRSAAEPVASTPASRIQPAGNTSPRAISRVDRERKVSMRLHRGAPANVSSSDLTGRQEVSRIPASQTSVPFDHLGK

[5] = biological target: Casein kinase I isoform alpha (Homo sapiens) (UniProt P48729); assay: Inhibition of CK1alpha1 (unknown origin) at 1 uM by FRET assay relative to control
Casein kinase I isoform alpha (Homo sapiens), sequence (P48729 2-337 limits assumed): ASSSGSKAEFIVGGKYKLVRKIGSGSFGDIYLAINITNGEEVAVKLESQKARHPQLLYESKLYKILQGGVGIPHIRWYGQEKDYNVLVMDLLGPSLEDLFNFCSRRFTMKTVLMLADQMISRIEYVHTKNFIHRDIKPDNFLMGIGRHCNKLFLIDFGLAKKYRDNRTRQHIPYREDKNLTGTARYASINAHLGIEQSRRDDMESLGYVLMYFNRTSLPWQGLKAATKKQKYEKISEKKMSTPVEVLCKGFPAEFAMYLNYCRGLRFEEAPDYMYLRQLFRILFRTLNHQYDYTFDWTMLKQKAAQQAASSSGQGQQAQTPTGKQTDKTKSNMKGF

[6] = biological target: Calcium/calmodulin-dependent protein kinase kinase 2 (Homo sapiens) (UniProt Q96RR4); assay: Inhibition of recombinant full length GST-tagged human CAMKK2 expressed in baculovirus expression system at 1 uM by FRET assay relative to control
Calcium/calmodulin-dependent protein kinase kinase 2 (Homo sapiens), sequence (Q96RR4 2-588 limits assumed): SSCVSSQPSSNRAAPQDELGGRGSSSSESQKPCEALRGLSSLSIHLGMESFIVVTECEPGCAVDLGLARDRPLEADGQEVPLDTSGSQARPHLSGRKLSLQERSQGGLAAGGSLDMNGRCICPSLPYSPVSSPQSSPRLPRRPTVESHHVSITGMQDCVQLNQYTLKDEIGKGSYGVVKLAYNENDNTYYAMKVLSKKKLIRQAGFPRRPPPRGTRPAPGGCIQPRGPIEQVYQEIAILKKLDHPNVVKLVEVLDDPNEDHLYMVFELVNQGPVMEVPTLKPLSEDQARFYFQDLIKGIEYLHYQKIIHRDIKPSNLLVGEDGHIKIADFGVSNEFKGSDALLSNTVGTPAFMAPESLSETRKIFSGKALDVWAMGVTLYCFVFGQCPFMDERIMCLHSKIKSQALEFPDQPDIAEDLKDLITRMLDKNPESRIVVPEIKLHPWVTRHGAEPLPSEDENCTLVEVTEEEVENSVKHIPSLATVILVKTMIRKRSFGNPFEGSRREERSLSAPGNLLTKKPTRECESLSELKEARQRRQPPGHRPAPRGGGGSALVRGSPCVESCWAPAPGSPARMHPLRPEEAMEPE
Procedure, shortened: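 Single-concentration screen at 1 μM in Life Technologies SelectScreen, across a 220-kinase panel. Z′-LYTE format measures phosphorylation of a labeled peptide by FRET. Results are reported as percent inhibition.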

[7] = biological target: Calcium/calmodulin-dependent protein kinase type II subunit alpha (Homo sapiens) (UniProt Q9UQM7); assay: Inhibition of CamK2alpha (unknown origin) at 1 uM by FRET assay relative to control
Calcium/calmodulin-dependent protein kinase type II subunit alpha (Homo sapiens), sequence (Q9UQM7 whole entry, the tested form may be a part): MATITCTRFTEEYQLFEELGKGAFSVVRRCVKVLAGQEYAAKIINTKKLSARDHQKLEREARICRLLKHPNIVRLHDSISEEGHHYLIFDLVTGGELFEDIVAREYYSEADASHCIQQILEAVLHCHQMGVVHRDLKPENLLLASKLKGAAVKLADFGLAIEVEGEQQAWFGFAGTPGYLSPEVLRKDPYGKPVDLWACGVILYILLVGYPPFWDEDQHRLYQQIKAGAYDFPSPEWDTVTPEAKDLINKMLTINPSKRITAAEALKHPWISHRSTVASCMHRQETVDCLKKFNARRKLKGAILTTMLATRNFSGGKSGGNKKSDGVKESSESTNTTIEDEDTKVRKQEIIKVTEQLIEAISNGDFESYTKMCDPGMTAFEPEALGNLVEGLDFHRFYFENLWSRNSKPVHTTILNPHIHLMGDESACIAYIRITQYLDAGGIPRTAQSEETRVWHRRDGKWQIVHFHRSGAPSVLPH

[8] = biological target: Tyrosine-protein kinase receptor UFO (Homo sapiens) (UniProt P30530); assay: Inhibition of recombinant His-tagged human AXL (473 to end residues) cytoplasmic domain expressed in insect cells at 1 uM by FRET assay relative to control
Tyrosine-protein kinase receptor UFO (Homo sapiens), sequence (P30530 whole entry, the tested form may be a part): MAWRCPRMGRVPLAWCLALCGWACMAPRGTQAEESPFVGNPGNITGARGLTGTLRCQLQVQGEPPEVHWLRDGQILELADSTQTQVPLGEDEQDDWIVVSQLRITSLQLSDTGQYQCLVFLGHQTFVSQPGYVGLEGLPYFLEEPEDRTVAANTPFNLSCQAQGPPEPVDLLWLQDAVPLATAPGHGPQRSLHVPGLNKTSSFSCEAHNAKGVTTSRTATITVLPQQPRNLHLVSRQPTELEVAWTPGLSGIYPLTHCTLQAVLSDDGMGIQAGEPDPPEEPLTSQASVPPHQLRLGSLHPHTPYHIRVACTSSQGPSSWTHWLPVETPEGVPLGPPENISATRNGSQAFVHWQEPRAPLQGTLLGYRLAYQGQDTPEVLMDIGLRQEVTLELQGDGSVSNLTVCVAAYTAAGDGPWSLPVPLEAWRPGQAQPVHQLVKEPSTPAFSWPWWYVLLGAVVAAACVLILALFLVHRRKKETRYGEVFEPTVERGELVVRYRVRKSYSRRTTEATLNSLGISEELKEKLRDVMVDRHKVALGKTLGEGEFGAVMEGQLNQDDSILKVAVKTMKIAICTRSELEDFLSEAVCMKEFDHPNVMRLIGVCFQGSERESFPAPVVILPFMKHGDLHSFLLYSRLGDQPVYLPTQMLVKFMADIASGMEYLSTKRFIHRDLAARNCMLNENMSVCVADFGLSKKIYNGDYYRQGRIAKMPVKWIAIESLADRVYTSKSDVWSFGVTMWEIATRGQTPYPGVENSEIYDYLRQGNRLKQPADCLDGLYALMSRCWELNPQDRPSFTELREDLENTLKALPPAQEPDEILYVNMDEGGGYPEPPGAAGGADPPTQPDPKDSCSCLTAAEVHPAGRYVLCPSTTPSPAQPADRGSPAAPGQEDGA
Procedure, shortened: (§1)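 Single-point screen at 1 μM compound in a 220-kinase panel run by Life Technologies (SelectScreen). Z′-LYTE format: phosphorylation of a labeled peptide substrate read by FRET. Values are reported as percent inhibition.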

[9] = biological target: Aurora kinase A (Homo sapiens) (UniProt O14965); assay: Inhibition of recombinant full length His-tagged human Aurora A expressed in baculovirus expression system at 1 uM by FRET assay relative to control
Aurora kinase A (Homo sapiens), sequence (O14965 whole entry, the tested form may be a part): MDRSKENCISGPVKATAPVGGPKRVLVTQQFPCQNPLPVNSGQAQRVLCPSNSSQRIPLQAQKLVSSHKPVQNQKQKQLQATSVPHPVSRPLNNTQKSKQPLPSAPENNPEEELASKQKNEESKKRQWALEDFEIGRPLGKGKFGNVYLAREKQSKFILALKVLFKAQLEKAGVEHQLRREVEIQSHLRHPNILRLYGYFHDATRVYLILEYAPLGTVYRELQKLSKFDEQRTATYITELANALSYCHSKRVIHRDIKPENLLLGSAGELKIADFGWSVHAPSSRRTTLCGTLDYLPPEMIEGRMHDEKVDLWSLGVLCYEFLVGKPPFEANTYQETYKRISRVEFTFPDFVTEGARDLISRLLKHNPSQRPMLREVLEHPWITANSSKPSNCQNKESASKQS

[10] = test system: Epidermal growth factor receptor (Homo sapiens), P00533 [L858R,T790M]; assay: Inhibition of recombinant GST-tagged human EGFR cytoplasmic domain (668 to 1210 residues) T790M/L858R double mutant expressed in baculovirus expression system at 1 uM by FRET assay relative to control
Procedure, shortened: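 Part of a 220-kinase panel run at a single concentration of 1 μM. Z′-LYTE format: phosphorylation of a labelled peptide read by FRET. Values reported as percent inhibition.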

[11] = biological target: Phosphatidylinositol 4,5-bisphosphate 3-kinase catalytic subunit gamma isoform (Homo sapiens) (UniProt P48736); assay: Inhibition of recombinant full length His-tagged human PI3KG at 1 uM by FRET assay relative to control
[12] = biological target: Serine/threonine-protein kinase WNK2 (Homo sapiens) (UniProt Q9Y3S1); assay: Inhibition of recombinant GST-tagged human WNK2 expressed in baculovirus expression system at 1 uM by FRET assay relative to control; procedure, shortened: as §1
[13] = biological target: Tyrosine-protein kinase receptor UFO (Homo sapiens, UniProt P30530); assay: Inhibition of recombinant His-tagged human AXL (473 to end residues) cytoplasmic domain expressed in insect cells by FRET assay
[14] = biological target: Macrophage colony-stimulating factor 1 receptor (Homo sapiens, UniProt P07333); assay: Inhibition of recombinant His-tagged human CSF1R cytoplasmic domain (538 to 910 residues) expressed in baculovirus expression system by FRET assay
Myotonin-protein kinase = Myotonin-protein kinase (Homo sapiens, UniProt Q09013); assay: Inhibition of full length recombinant human DMPK expressed in baculovirus expression system by FRET assay
Ephrin type-A receptor 7 = Ephrin type-A receptor 7 (Homo sapiens, UniProt Q15375); assay: Inhibition of recombinant GST-tagged human EphA7 cytoplasmic domain expressed in baculovirus expression system by FRET assay
[15] = biological target: Mitogen-activated protein kinase kinase kinase 9 (Homo sapiens, UniProt P80192); assay: Inhibition of recombinant human GST-tagged MLK1 expressed in baculovirus expression system by FRET assay
Mitogen-activated protein kinase kinase kinase 9, sequence (P80192 whole entry): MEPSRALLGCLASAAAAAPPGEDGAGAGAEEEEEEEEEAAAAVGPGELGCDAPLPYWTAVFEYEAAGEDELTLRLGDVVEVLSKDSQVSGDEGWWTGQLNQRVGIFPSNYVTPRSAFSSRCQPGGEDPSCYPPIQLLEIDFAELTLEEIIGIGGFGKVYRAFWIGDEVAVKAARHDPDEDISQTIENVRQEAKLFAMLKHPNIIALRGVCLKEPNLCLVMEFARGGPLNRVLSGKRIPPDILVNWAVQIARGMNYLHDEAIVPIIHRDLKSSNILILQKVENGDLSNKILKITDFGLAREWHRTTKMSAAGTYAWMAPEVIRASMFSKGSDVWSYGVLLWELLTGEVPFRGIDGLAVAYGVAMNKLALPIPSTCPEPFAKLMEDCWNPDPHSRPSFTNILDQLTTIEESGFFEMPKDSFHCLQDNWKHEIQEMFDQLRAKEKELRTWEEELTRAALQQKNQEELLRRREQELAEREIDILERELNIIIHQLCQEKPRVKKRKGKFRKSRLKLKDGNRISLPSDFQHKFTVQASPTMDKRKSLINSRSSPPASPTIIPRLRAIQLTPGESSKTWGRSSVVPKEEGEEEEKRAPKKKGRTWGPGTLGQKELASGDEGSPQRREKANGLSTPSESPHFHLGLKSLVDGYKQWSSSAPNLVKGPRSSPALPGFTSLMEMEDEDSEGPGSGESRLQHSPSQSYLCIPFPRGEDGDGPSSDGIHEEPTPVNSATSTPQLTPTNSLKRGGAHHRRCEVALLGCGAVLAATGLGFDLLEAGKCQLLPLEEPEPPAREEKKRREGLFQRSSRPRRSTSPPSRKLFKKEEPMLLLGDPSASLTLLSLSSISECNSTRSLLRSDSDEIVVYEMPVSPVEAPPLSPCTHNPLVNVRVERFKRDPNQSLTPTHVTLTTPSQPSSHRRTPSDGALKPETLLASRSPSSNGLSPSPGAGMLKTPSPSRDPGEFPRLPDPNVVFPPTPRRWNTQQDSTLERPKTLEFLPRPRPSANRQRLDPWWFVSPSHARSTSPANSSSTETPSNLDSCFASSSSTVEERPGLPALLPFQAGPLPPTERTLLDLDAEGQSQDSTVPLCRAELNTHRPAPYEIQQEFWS

Homo sapiens = species: Homo sapiens; assay: Binding affinity to BZD receptor (unknown origin) at 10 uM relative to control
Procedure, shortened: (§2)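 Broad radioligand-binding and enzyme screening panel covering 42 targets (biogenic amine and neuropeptide receptors, ion channels, neurotransmitter transporters, acetylcholinesterase). Single test concentration of 10 μM. Results expressed as binding relative to control, with a hit defined as >50% of control.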

[16] = biological target: Endothelin-1 receptor (Homo sapiens) (UniProt P25101); assay: Binding affinity to recombinant human ETA receptor at 10 uM relative to control; procedure, shortened: as §2
Endothelin-1 receptor (Homo sapiens), sequence (P25101 whole entry): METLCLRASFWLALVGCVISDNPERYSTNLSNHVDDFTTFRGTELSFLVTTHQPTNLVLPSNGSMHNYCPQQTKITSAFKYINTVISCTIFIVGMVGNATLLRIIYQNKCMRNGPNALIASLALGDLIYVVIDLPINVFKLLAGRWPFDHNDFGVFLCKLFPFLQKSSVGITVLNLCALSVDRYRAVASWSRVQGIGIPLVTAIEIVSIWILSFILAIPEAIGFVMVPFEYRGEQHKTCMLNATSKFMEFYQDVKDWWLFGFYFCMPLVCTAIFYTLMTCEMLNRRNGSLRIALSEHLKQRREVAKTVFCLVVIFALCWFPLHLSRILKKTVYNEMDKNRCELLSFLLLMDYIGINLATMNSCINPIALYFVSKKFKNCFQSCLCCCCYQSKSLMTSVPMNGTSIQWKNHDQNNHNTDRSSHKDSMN

Mus musculus [17] = assay: In-vivo inhibition of DLK in PS2APP mouse model assessed as reduction in phosphorylated c-jun level in cortical lysate at 15 mg/kg, po administered as single dose after 6 hrs by Western blot analysis; format: functional, organism-based
Mus musculus [18] = assay: In-vivo inhibition of DLK in PS2APP mouse model assessed as reduction in phosphorylated c-jun level in cortical lysate at 50 mg/kg, po administered as single dose after 6 hrs by Western blot analysis; format: functional, organism-based
Mus musculus [19] = assay: Down regulation of phosphorylated MKK4 level in cortical lysate of PS2APP mouse model at 15 to 50 mg/kg, po administered as single dose after 6 hrs by Western blot analysis; format: functional, organism-based
Mus musculus [20] = assay: In-vivo inhibition of DLK in PS2APP mouse model assessed as reduction in phosphorylated c-jun level in cortical lysate at 15 mg/kg, po administered as single dose after 6 hrs by Western blot analysis relative to control; format: functional
Procedure, shortened: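 Homozygous PS2APP mice aged 9–10 months got one oral dose of 15 mg/kg as an MCT suspension, or vehicle; n = 7–8 per group. At 6 h: terminal plasma by cardiac puncture under deep anaesthesia, then PBS perfusion. Left cortex frozen at −80 °C and homogenised in 10 volumes RIPA. p-c-Jun read by Western blot with a GAPDH control, compared with vehicle (Dunnett's test).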

[21] = biological target: Serine/threonine-protein kinase 26 (Homo sapiens) (UniProt Q9P289); assay: Inhibition of recombinant GST-tagged human MST4 expressed in baculovirus at 1 uM by FRET assay relative to control
[22] = biological target: Death-associated protein kinase 3 (Homo sapiens) (UniProt O43293); assay: Inhibition of recombinant full length GST-tagged human ZIPK expressed in baculovirus expression system at 1 uM by FRET assay relative to control
[23] = biological target: Protein kinase C zeta type (Homo sapiens) (UniProt Q05513); assay: Inhibition of PKCzeta (unknown origin) at 1 uM by FRET assay relative to control
[24] = biological target: Serine/threonine-protein kinase 16 (Homo sapiens, UniProt O75716); assay: Inhibition of recombinant full length His-tagged human STK16 expressed in baculovirus expression system by FRET assay
Serine/threonine-protein kinase 16, sequence (O75716 whole entry): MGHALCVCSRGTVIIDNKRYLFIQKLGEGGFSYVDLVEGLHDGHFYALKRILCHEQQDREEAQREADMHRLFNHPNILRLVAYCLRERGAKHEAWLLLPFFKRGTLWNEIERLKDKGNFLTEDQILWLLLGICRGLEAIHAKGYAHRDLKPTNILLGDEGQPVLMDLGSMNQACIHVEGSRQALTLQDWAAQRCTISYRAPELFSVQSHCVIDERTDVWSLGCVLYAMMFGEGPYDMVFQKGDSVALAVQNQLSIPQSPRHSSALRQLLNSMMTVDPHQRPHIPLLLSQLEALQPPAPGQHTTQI

| Compound | inhibition [1] | inhibition [2] | inhibition [4] | inhibition [5] | inhibition [6] | inhibition [7] | inhibition [8] | inhibition [9] | inhibition [10] | inhibition [12] | IC50 [15] | Activity (Homo sapiens) | Activity [16] | other results |
| --- | --- | --- | --- | --- | --- | --- | --- | --- | --- | --- | --- | --- | --- | --- |
| Nc1ncc(-c2cc([C@H]3[C@@H]4CN(C5COC5)C[C@@H]43)n(CC3CC3)n2)cc1C(F)(F)F | -7.9% | 3.9% | 9.5% | 1.1% | 8.7% | 0.6% | 57.4% | 27.2% | 8.2% | -0.6% | 3.5 µM | > 50% | > 50% | inhibition [3]: 7.1%; inhibition [11]: 12.4%; IC50 [13]: 448 nM; IC50 [14]: 1220 nM; IC50 (Myotonin-protein kinase): 1380 nM; IC50 (Ephrin type-A receptor 7): 665 nM |
| CC(C)n1nc(-c2cnc(N)c(OC(F)(F)F)c2)cc1[C@H]1[C@@H]2CN(C3COC3)C[C@@H]21 | 0.6% | 7% | 1.5% | -0.3% | 1.5% | 2.4% | 40.7% | 16.2% | 9.8% | 1.4% | 5.92 µM | > 50% | > 50% | inhibition (Mus musculus [17]): Active; inhibition (Mus musculus [18]): Active; Activity (Mus musculus [19]): Active; inhibition in vivo at 15 mg/kg (Mus musculus [20]): 42%; inhibition [21]: -3.5%; inhibition [22]: 3.5%; inhibition [23]: 5.9%; IC50 [24]: 1520 nM |
